Experimental data from article PMC6710528 (British Journal of Clinical Pharmacology, 2019).
“Also recorded” adds a separate entry of the source. Like-named read-outs stand apart in the source and are kept apart here.

Columns and labels:
[1] = Plasma concentrations of ketoconazole and fluconazole to confirm steady state; format: in vivo, human (healthy subjects); conditions: 200 mg twice daily
Procedure, shortened: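 Inhibitors were given orally for 8 days (moderate inhibitor: 200 mg twice daily) before the test compound. Blood was drawn before the morning dose on Days 6–8. On Day 8 it was also drawn at 2 and 12 h post-dose for the strong inhibitor, and at 3 and 12 h for the moderate inhibitor. Plasma levels were measured by validated LC–MS/MS and reported as mean ± standard deviation.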

[2] = format: in vivo, human (healthy subjects); conditions: for Tmax / AUC(0-inf) / AUC(0-t) / half-life / Cmax: human, plasma, oral; for AUC(0-inf): AUCinf; for AUC(0-inf) / AUC(0-t) / Cmax: geometric LS mean (SE); for AUC(0-t): AUClast; for half-life: Mean T1/2 (CV%); for Increase in T1/2: quizartinib coadministered with ketoconazole; for Geometric mean CL/F (%CV): quizartinib
[3] = Safety: adverse event evaluation; format: in vivo, human (healthy subjects)
Procedure, shortened: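 Healthy males and females aged 18–55 years were randomised 1:1:1 to strong inhibitor + test compound, moderate inhibitor + test compound, or test compound alone. A single oral 30 mg dose was given on Day 8. The safety population was everyone who received the test compound or ≥1 inhibitor dose. Assessments included physical exams, vital signs, 12‑lead ECG, haematology, chemistry and urinalysis. AEs were graded for severity, relation to study drugs and clinical significance through Day 29.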

[4] = ref data on file, Daiichi Sankyo, Inc; cited from earlier work
[5] = 12-lead electrocardiograms: QTcF interval by ICH E14 category; format: in vivo, human (healthy subjects); conditions: single 30-mg dose alone or with ketoconazole or fluconazole
[6] = C-QTc model, phase 2 data; ref data on file, Daiichi Sankyo, Inc; cited from earlier work
[7] = 30 mg, quizartinib in plasma, single 30-mg dose of quizartinib alone
[8] = 200 mg, quizartinib in plasma, single 30-mg dose with fluconazole 200 mg twice daily
[9] = 200 mg, quizartinib in plasma, single 30-mg dose with ketoconazole 200 mg twice daily
[10] = with fluconazole coadministration
[11] = with ketoconazole coadministration vs quizartinib alone
[12] = AC886 in plasma, (Ketoconazole + Quizartinib)/(Quizartinib)

Compound: OC(Cn1cncn1)(Cn1cncn1)c1ccc(F)cc1F [fluconazole]
- Mean (± standard deviation) plasma concentration ([1]; predose on Day 6): 13.2 ± 4.1 µg/mL
- Mean (± standard deviation) plasma concentration ([1]; predose on Day 7): 13.8 ± 3.8 µg/mL
- Mean (± standard deviation) plasma concentration ([1]; predose on Day 8): 14.5 ± 3.7 µg/mL

Compound: CC(C)(C)c1cc(NC(=O)Nc2ccc(-c3cn4c(n3)sc3cc(OCCN5CCOCC5)ccc34)cc2)no1 [quizartinib]
- Increase in quizartinib exposure ([2]; coadministration with moderate CYP3A inhibitor fluconazole): ≤ 20%
- Tmax ([2]; 30 mg): 4 h
- AUC(0-inf) [2, 7]: 9630 ng·h/mL
- AUC(0-t) [2, 7]: 9100 ng·h/mL
- half-life [2, 7]: 98 h
- Tmax ([2]; 200 mg): 4 h
- AUC(0-inf) [2, 8]: 11500 ng·h/mL
- AUC(0-inf) [2, 9]: 18700 ng·h/mL
- AUC(0-t) [2, 8]: 10900 ng·h/mL
- AUC(0-t) [2, 9]: 17000 ng·h/mL
- Cmax [2, 8]: 116 ng/mL
- Cmax [2, 9]: 121 ng/mL
- half-life [2, 8]: 112 h
- half-life [2, 9]: 145 h
- Decrease in CL/F ([2]; ketoconazole coadministered with quizartinib): 50%
- Increase in T1/2 [2]: 46%
- Median Tmax (min, max) ([2]; quizartinib in plasma, single 30-mg dose with fluconazole 200 mg twice daily): 4.0 (2.0, 5.0) [n = 28] h
- Mean T1/2 (CV%) ([2]; quizartinib in plasma, single 30-mg dose with ketoconazole 200 mg twice daily): 149 (23.0) [n = 28] h
- Geometric mean CL/F (%CV) ([2]; single 30-mg dose of quizartinib alone): 2.75 (35.9) [n = 29] L/h
- Geometric mean CL/F (%CV) ([2]; single 30-mg dose with fluconazole 200 mg twice daily): 2.29 (34.3) [n = 28] L/h
- Geometric mean CL/F (%CV) ([2]; single 30-mg dose with ketoconazole 200 mg twice daily): 1.42 (26.1) [n = 28] L/h
- Change in CL/F [2, 10]: ~17%
- Change in mean T1/2 [2, 10]: ~ 10%
- Increase in geometric LS mean AUCinf [2, 10]: 20%
- Increase in geometric LS mean AUClast [2, 10]: 20%
- Increase in geometric LS mean Cmax [2, 10]: 11%
- Increase in geometric LS mean AUCinf [2, 11]: 94%
- Increase in geometric LS mean AUClast [2, 11]: 86%
- Increase in geometric LS mean Cmax [2, 11]: 17%
- Serious adverse events ([3]; all treatment arms): no serious adverse events or deaths occurred; also recorded: no serious AEs observed
- Subjects who experienced at least 1 AE ([3]; fluconazole + quizartinib arm): 14 (45.2%) subjects (%)
- Subjects with AEs considered possibly related to quizartinib ([3]; fluconazole + quizartinib arm): 1 subjects
- Subjects with AEs considered possibly related to quizartinib ([3]; ketoconazole + quizartinib arm): 1 subjects
- Subjects who experienced quizartinib-related adverse events ([3]; overall): 5.4%
- Subjects with AEs considered possibly related to quizartinib ([3]; overall (n = 93)): 5 (5.4%) subjects (%)
- Subjects who experienced at least 1 AE ([3]; quizartinib + ketoconazole arm): 9 (29.0%) subjects (%)
- Subjects who experienced at least 1 AE ([3]; quizartinib arm): 13 (41.9%) subjects (%)
- Subjects with AEs considered possibly related to quizartinib ([3]; quizartinib arm): 3 subjects
- Median effective half-life [4]: 73 h
- Vital signs and changes to QTcF, haematology or clinical chemistry [5]: No significant abnormalities in vital signs or changes to QTcF

Compound: CC(=O)N1CCN(c2ccc(OCC3COC(Cn4ccnc4)(c4ccc(Cl)cc4Cl)O3)cc2)CC1 (stereo not drawn) [ketoconazole]
- Mean (± standard deviation) plasma concentration ([1]; predose on Day 6): 1.5 ± 0.8 µg/mL
- Mean (± standard deviation) plasma concentration ([1]; predose on Day 7): 1.4 ± 0.7 µg/mL
- Mean (± standard deviation) plasma concentration ([1]; predose on Day 8): 1.4 ± 0.8 µg/mL

Compound: CC(C)(CO)c1cc(NC(=O)Nc2ccc(-c3cn4c(n3)sc3cc(OCCN5CCOCC5)ccc34)cc2)no1 [AC886]
- AUCinf, ratio of geometric LS mean (90% CI) [2, 12]: 85%
- AUClast, ratio of geometric LS mean (90% CI) [2, 12]: 67%
- Cmax, ratio of geometric LS mean (90% CI) [2, 12]: 40%
- Median Tmax (min, max) ([2]; AC886 in plasma, single 30-mg dose of quizartinib alone): 5.1 h
- Median Tmax (min, max) ([2]; AC886 in plasma, single 30-mg quizartinib dose with fluconazole): 5.0 h
- Median Tmax (min, max) ([2]; AC886 in plasma, single 30-mg quizartinib dose with ketoconazole): 48.0 h
- Ratio of geometric LS means of Cmax of AC886 to Cmax of quizartinib ([2]; fluconazole + quizartinib arm): 0.12
- Ratio of geometric LS means of Cmax of AC886 to Cmax of quizartinib ([2]; ketoconazole + quizartinib arm): 0.04
- Ratio of geometric LS means of Cmax of AC886 to Cmax of quizartinib ([2]; quizartinib arm): 0.13
- Increase in T1/2 [2]: 96%
- Effect on QTcF, fold lower than quizartinib [6]: 10 fold
